S1P3 antagonist: blocks the human S1P3 receptor; Q99500; CHO S1P3 NFAT-BLA reporter, FRET fluorescence, antagonist mode; inhibition, % at 4.98 µM; hit rate 0.27% among 170,000; AID 485;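 active means inhibition above the plate cutoff, the mean inhibition of test wells on that plate plus 3 SD, cut at about 28% in these data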;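 further: cells challenged with S1P at its EC80 of 0.8 µM; blue over green emission ratio from cleaved BLA substrate after 4 h stimulation; 0% = S1P-stimulated wells and 100% = unstimulated DMSO-only wells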
Target sequence (Q99500 whole entry, looked up): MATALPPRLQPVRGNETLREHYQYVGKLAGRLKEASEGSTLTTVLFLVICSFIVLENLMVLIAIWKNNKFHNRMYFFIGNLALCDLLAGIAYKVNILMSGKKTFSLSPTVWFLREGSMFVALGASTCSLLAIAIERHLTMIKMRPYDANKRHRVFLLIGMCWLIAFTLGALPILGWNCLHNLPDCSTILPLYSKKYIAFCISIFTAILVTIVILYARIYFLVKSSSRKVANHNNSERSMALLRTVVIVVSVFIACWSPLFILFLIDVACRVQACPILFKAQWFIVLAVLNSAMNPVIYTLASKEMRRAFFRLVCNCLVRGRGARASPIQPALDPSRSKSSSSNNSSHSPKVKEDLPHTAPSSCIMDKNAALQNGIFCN
S1P4 antag: human S1P4 receptor antagonism; O95977; hit rate 0.26% among 220,000; AID 1510; S1P4-expressing cells, antagonist mode, reporter read-out; inhibition, % at 4.98 µM; in the data active means inhibition above about 29%;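 further: 0% = wells stimulated with agonist and 100% = vehicle wells without agonist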
Lmaj promast: Leishmania major promastigote growth inhibition. Leishmania major promastigotes, resazurin fluorescence viability. inhibition, % at 10 µM. AID 1063. hit rate 9% among 200,000; in the data active means inhibition above about 50%;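 further: promastigotes grown with compound for 44 hours at 28 °C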
Mdm2 ligase inh: inhibitors of human Mdm2 E3 ubiquitin ligase. cell-based MDM2 ubiquitination luciferase reporter, 2 h; 0 = plate control, 100 = twice control, blank-subtracted. signal enhancement, % at 5 µM. Q00987. hit rate 0.11% among 210,000;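 active means signal enhancement of 30% or more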;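 further: luminescence tracks abundance of the self-degrading MDM2-luciferase fusion protein; higher signal means inhibition of MDM2 E3 ligase activity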
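system = mammalian cells stably expressing self-ubiquitinating, self-degrading MDM2 E3–luciferase fusion | quantity = 2000 cells per well seeded | incubation = 4 h cell settling then 2 h compound exposure, 37 °C | signal = SteadyLite luminescence, 15 min reagent step | benchmarks = plate control and blank wells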
S1P4 agonist: human S1P4 receptor agonism; S1P4-expressing cell line, agonist reporter assay; activation, % at 4.98 µM; O95977; hit rate 0.35% among 220,000; in the data active means activation above about 11%;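 further: 0% = DMSO vehicle and 100% = reference agonist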
* hit, by the source's call; nt = no result given. The sample as a whole holds a higher share of hits than the screen did.

SMILES | S1P3 antagonist | S1P4 antag | Lmaj promast | Mdm2 ligase inh | S1P4 agonist
CCc1ccccc1NC(=O)Cn1nc(C(F)(F)F)cc1C1CC1 | nt | -25 | -1 | -21 | 1
CC1=CC(C)(C)N2C(=O)C3(NCCc4c3[nH]c3ccccc43)c3cc(C)cc1c32 (configuration not stated) | 15 | 9 | nt | nt | 1
Cc1ccc2[nH]c3c(N4CCc5ccccc5C4)ncnc3c2c1 | nt | -4 | 68* | -9 | 2
COc1ccc(CN2C3CCCC2CC(NC(=O)Nc2cccc(C)c2)C3)cc1 (configuration not stated) | nt | -5 | 90* | -1 | -1
O=C(CN(C1CC1)S(=O)(=O)c1ccc(S(=O)(=O)NC2CCCCC2)cc1)Nc1ccccc1 | 14 | -7 | 100* | -19 | -1
COc1ccc(C2C3=C(CCCC3=O)Nc3ccc4ncccc4c32)cc1OC (configuration not stated) | 1 | 8 | 75* | -5 | -1
COc1ccc(C(=O)/C=C/c2ccc(OC)c(COc3ccccc3F)c2)cc1 | 9 | -18 | 45 | 2 | 0
O=C(COC(=O)c1cccc(S(=O)(=O)N2CCN(c3ccccc3)CC2)c1)NCC1CCCO1 (configuration not stated) | -5 | -5 | nt | nt | 0
CSCCC(NC(=O)c1ccc([N+](=O)[O-])cc1Cl)C(=O)OCC(=O)NC1CCCC(C)C1C (configuration not stated) | -15 | -25 | 60* | 7 | -1
CCCOc1ccc(Cn2cnc3ccccc32)cc1 | -4 | -6 | 88* | -16 | -1
O=C(N/N=C/c1cccnc1)c1ccccc1OCc1cccc(Br)c1 | 1 | -4 | 7 | -4 | 1
N/C(=N\OC(=O)CC1CCCCC1)c1cccc([N+](=O)[O-])c1 | -6 | -11 | 68* | 7 | -1
Cc1nnc(Sc2nc3c(c(=O)[nH]c(=O)n3C)n2Cc2ccccc2Cl)s1 | -3 | nt | nt | nt | nt
OCCC1CN(Cc2ccc3nsnc3c2)CCN1CCc1ccccc1 (configuration not stated) | 13 | -14 | 84* | -11 | 0
COP1(=O)C=C[C@H](N(Cc2ccccc2)S(=O)(=O)c2ccccc2[N+](=O)[O-])[C@@H](C)O1 (some centres not stated) | nt | nt | nt | 10 | nt
Cc1cc(N=NC(=O)c2ccccc2)ccc1O | -11 | -6 | 86* | -9 | -1
CCCN(Cc1ccccc1)C(=S)Nc1ccc(SC(F)F)cc1 | 5 | 6 | 53* | -7 | -2
CN(C)CCCN(C(=O)CCOc1ccccc1)c1nc2c(F)cccc2s1 | 6 | -9 | 50* | -14 | -3
CC1CC(C)CN(C(=S)Nc2ccc(SC(F)F)cc2)C1 (configuration not stated) | 9 | -21 | 73* | -12 | 1
COc1ccc(OC)c(Cc2nnc(CCC(=O)NCc3ccc(C)s3)o2)c1 | -12 | -16 | -1 | 21 | 0
CC(C)C1C(C#N)=C(N)Oc2n[nH]c(-c3cccs3)c21 (configuration not stated) | -8 | -9 | 9 | -22 | 1
Cc1ccc2[nH]c(=O)c(CN(CCCN3CCOCC3)Cc3nnnn3C3CCCC3)cc2c1 | -17 | 10 | 4 | -10 | 1
CCOc1cc(S(=O)(=O)n2ccc(C)n2)ccc1Br | -8 | -7 | -7 | -3 | 2
O=S(=O)(NCC(c1cccnc1)N1CCN(c2ccccc2)CC1)c1cc(F)ccc1F (configuration not stated) | nt | -20 | 97* | 0 | 0
Cc1ccc(NC(=O)CNc2ccc(OC(C)C)cc2)c(C)c1 | nt | 5 | 21 | -2 | 3
SMILES | S1P3 antagonist | S1P4 antag | Lmaj promast | Mdm2 ligase inh | S1P4 agonist
COCCOCCn1c(/C=C/c2ccccc2)nc2ccccc21 | -5 | -5 | 63* | -41 | 0
COc1ccc(OC)c(S(=O)(=O)Nc2ccc(O)c3ccccc23)c1 | -25 | -2 | 100* | nt | 1
O=C(CN1N=C(c2ccc(Cl)cc2)CCC1=O)NCCN1CCc2ccccc2C1 | -6 | -17 | -1 | nt | -1
CCOc1ccc(-c2noc(-c3ccncc3)n2)cc1OCC | 0 | -3 | 93* | 9 | -1
CN1C(=O)c2ccccc2OC1(C)Cc1ccccc1 (configuration not stated) | 15 | -6 | -7 | -4 | -2
CC1CCc2c(sc3nc(CN4CCOCC4)nc(N4CCc5ccccc5C4)c23)C1 (configuration not stated) | -5 | -4 | 13 | 13 | 2
CCOc1ccccc1NC(=O)CNS(=O)(=O)c1ccc2nc(C)sc2c1 | -37 | 5 | 4 | -4 | -2
CCn1c(SCC(=O)Nc2cc(C)on2)nnc1-c1ccc(S(=O)(=O)N2CCCC2)cc1 | -2 | 17 | 69* | -2 | -1
Cc1sc2c(c1C)CN(Cc1ccco1)CN2C(=O)c1ccccc1 | 18 | nt | nt | nt | nt
FC(F)(F)c1cccc(NC(=S)N(CCCN2CCCC2)Cc2cccn2Cc2ccc(Cl)cc2)c1 | 12 | 3 | 100* | 8 | -1
O=C1c2cccc3c(N4CCCCC4)ccc(c23)C(=O)N1c1ccc(Cl)cn1 | nt | 5 | 3 | nt | 0
O=C(NCc1ccco1)C(c1cccs1)N(C(=O)C1COc2ccccc2O1)c1cccc(O)c1 (configuration not stated) | 6 | 8 | 18 | -2 | 2
CC(C)(C)c1ccc(OCCCC(=O)NC2=NCCS2)cc1 | nt | 3 | -3 | 15 | -2
Cc1ccc2nc(Nc3nc(C)cc(-c4ccccc4)n3)[nH]c(=O)c2c1 | 7 | -6 | nt | -11 | 0
Cc1[nH]c2ccccc2c1/C=N/Nc1ccc([N+](=O)[O-])cc1S(=O)(=O)Nc1ccc(Cl)cc1 | nt | -2 | 95* | -8 | 1
CCOC(=O)c1c(N)n(CCOC(=O)c2cccs2)c2nc3ccccc3nc12 | -11 | -14 | 60* | -7 | 0
COc1ccc(OC)c(CN2CCN(c3ccccc3OC)CC2)c1 | 28 | 4 | 1 | -17 | -1
CCC(c1nnnn1C1CCCC1)N(Cc1cccs1)Cc1cc2cc(C)ccc2[nH]c1=O (configuration not stated) | 17 | 3 | 63* | -10 | 0
CCOc1cccc(OCCCNCCCOC)c1 | 17 | -18 | 88* | 1 | -2
COc1ccc(NC(=O)CSc2nnc(Cn3cnc4ccccc43)o2)cc1 | -6 | -6 | -5 | -24 | 0
Oc1ccc(N=C/C=C/c2ccc(Br)cc2)cc1-c1nc2ccccc2s1 | -2 | -20 | 11 | -2 | 1
CCCN1CCC(NCc2cn(C)nc2-c2ccc(Oc3ccccc3)cc2)CC1 | 0 | -5 | nt | -1 | -2
COC(=O)c1ccc(CN2CCN(Cc3ccc(C(=O)OC)o3)CC2)o1 | 11 | 0 | 2 | -6 | 0
Cc1cc(Br)ccc1NC(=O)CN1C(=S)NC(C)(C)CC1C (configuration not stated) | 1 | -8 | -3 | 3 | 0
COc1ccc(-c2csc(C3=C(O)CN(C(C)C)C3=N)n2)cc1OC | 2 | -10 | 72* | -2 | 0
Cc1cc(C(=O)CCl)c(C)n1-c1cccc([N+](=O)[O-])c1 | -15 | -7 | 101* | -28 | -1

Compound activity as filed in PubChem BioAssay.
